These results are taken from ChEMBL document CHEMBL4732101, “Novel quinolone-based potent and selective HDAC6 inhibitors: Synthesis, molecular modeling studies and biological investigation” (Eur J Med Chem, 2021).

Data set [1] deals with HCT-116. The experiment in a line: Induction of apoptosis in human HCT-116 cells assessed as increase in PARP cleavage at 10 uM measured after 24 hrs by Western blot analysis. In kind it is functional, cell-based. The method in brief:
(§1)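 HCT-116 or U937 cells treated at 10 µM for 12 and 24 h. […] Western blot used 40 µg total protein or 5 µg acid-extracted histone. Blots probed for cleaved PARP, acetylated tubulin, H3K9/14ac and Hsp90(AcLys294), normalized to GAPDH or H4. Compared with control cells by one-way ANOVA and Dunnett's test.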

Data set [2] can be described thus: Mutagenicity in Salmonella typhimurium TA100 at 5 to 230 uM measured after 90 mins in absence of rat liver S9 fraction by Ames test. The data set is classed as toxicity. Conditions: salmonella enterica subsp. enterica serovar typhimurium, s9, 1.5 h, dose 5-230 µM.
Data set [3] is described as follows: Mutagenicity in Salmonella typhimurium TA100 at 5 to 230 uM measured after 90 mins in presence of rat liver S9 fraction by Ames test. The data set is classed as toxicity, subcellular. Particulars: salmonella enterica subsp. enterica serovar typhimurium, s9, 1.5 h, dose 5-230 µM.
The nature of data set [4]: Mutagenicity in Salmonella typhimurium TA98 at 5 to 230 uM measured after 90 mins in presence of rat liver S9 fraction by Ames test. The data set is classed as toxicity, subcellular. Particulars: salmonella enterica subsp. enterica serovar typhimurium, s9, 1.5 h, dose 5-230 µM.
Data set [5] relates to U-937. The experiment in a line: Cytotoxicity against human U-937 cells assessed as reduction in cell viability measured after 48 hrs by MTT assay. In kind it is functional, cell-based. Conditions: U-937, 48 h. The method in brief:
(§2)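 U937 cells grown in RPMI-1640 with 10% FBS, 2 mM L-glutamine and penicillin-streptomycin. 2.5×10^4 cells/well treated in triplicate at 50, 25, 10, 5 and 1 µM for 12, 24 or 48 h. MTT 0.5 mg/ml added for 3 h, plate centrifuged 5 min at 1200 rpm, crystals dissolved in isopropanol, A570 read. IC50 derived from the concentration series.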

Data set [6] concerns the target T1, Protein deacetylase HDAC6 (Homo sapiens) (UniProt Q9UBN7).
T1 sequence (whole entry): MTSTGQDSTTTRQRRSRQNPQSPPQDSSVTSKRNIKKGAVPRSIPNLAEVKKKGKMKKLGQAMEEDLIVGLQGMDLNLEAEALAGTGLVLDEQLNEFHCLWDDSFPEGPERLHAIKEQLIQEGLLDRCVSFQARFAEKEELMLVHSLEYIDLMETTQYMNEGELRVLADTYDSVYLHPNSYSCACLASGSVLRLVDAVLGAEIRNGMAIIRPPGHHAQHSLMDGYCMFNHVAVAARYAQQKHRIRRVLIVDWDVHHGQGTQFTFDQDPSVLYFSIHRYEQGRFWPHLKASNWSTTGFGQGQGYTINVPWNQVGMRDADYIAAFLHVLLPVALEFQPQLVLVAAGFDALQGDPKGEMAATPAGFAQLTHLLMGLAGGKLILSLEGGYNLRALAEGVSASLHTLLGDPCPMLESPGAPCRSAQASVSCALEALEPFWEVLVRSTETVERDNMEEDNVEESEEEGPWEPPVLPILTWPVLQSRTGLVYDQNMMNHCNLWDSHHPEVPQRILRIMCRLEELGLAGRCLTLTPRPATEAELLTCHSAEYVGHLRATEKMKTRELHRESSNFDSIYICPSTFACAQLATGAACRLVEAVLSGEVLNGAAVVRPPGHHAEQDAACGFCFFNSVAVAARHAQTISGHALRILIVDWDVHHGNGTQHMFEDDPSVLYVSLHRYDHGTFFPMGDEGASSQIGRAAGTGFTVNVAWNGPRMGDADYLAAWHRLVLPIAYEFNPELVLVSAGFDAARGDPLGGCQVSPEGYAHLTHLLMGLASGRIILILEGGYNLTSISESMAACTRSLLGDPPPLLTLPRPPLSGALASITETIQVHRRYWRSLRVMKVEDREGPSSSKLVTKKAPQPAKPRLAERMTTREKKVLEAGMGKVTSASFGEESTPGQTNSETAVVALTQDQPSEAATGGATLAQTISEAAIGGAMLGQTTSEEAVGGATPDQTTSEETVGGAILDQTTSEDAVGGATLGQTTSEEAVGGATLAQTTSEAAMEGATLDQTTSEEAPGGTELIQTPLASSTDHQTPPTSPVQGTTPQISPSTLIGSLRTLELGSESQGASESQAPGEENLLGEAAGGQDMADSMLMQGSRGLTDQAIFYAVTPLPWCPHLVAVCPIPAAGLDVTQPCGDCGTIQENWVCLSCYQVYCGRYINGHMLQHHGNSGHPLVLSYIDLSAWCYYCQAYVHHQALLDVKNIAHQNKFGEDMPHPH
Nature of the data set: Inhibition of HDAC6 in human U-937 cells assessed as increase in alpha-tubulin acetylation at 10 uM measured after 12 to 24 hrs by Western blot analysis relative to control. In kind it is cell-based. Conditions: time 12-24 hrs. In outline:
as §1

Data set [7] deals with U-937. Nature of the data set: Cytotoxicity against human U-937 cells assessed as reduction in cell proliferation at 50 uM measured after 48 hrs by MTT assay relative to control. More on the design: scale not given: the % may be the effect or the level left. The data set is classed as functional. In outline: as §2
Data set [8] has as its system HCT-116. The experiment in a line: Cytotoxicity against human HCT-116 cells assessed as reduction in cell viability measured after 48 hrs by MTT assay. The data set is classed as functional, cell-based. Particulars: HCT-116, 48 h. In outline: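 HCT-116 cells grown in DMEM with 10% FBS, 2 mM L-glutamine and antibiotics. 2.5×10^4 cells/well treated in triplicate at 50, 25, 10, 5 and 1 µM for 12, 24 or 48 h. Then MTT 0.5 mg/ml for 3 h, supernatant removed, formazan dissolved in isopropanol, absorbance read at 570 nm. IC50 derived from the concentration series.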

Data set [9] is described as follows: Cytotoxicity against human PBMC cells assessed as reduction in cell viability at 90 uM measured after 24 to 48 hrs by GUAVA easyCyte cytometric method. In kind it is cell-based. Conditions: time 24-48 hrs. In outline: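 PBMCs seeded at 1.5 x10^6/mL in complete medium and exposed to 15, 45 or 90 µM test compound, or DMSO vehicle, for 24 h and 48 h. Percentage of viable cells determined by flow cytometry with ViaCount reagent.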

Data set [10] is described as follows: Mutagenicity in Salmonella typhimurium TA98 at 5 to 230 uM measured after 90 mins in absence of rat liver S9 fraction by Ames test. In kind it is toxicity. Particulars: salmonella enterica subsp. enterica serovar typhimurium, 1.5 h, dose 5-230 µM.
Data set [11] addresses T1, Protein deacetylase HDAC6 (Homo sapiens). Nature of the data set: Inhibition of HDAC6 in human U-937 cells assessed as increase in Hsp90(AcLys294) acetylation at 10 uM measured after 12 to 24 hrs by Western blot analysis. The data set is classed as cell-based. Conditions: time 12-24 hrs. The method in brief:
as §1

The structures appear in SMILES notation. Active and inactive are the calls of the source. No cut-off for these calls is given here.

With `CCN(CC)Cc1ccc(Cn2c(=O)c(OCc3ccc(C(=O)NO)cc3)c(-c3cccnc3)c3ccccc32)cc1`, in data set [1], the result was Active. Further, the Activity entry in data set [2] is listed as “Non-Toxic”; in [3] it was “Non-Toxic”; in [4], “Non-Toxic”; in data set [7] it was 60%; in [9], “Toxic”; in data set [10] it was “Non-Toxic”. The IC50 in data set [5] was 45.5 µM; in [8], 8.4 µM. Besides, in data set [6], the fold change (FC) is more than 9. In data set [11], the inhibition result is “inactive”.
